Calls of active or inactive are those of the source. No cut-off for these calls is given here.
Columns and labels:
[1] = Cytotoxicity against human NCI-H146 cells assessed as growth inhibition after 4 days by WST assay; assay type: functional, cell-based; details: NCI-H146, 96 h
[2] = molecular target: Apoptosis regulator Bcl-2 (Homo sapiens, UniProt P10415); assay: Binding affinity to BCL2 (unknown origin) after 2 hrs by fluorescence polarization assay
In short: (§1)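 Competitive FP binding assay. Preformed protein/fluorescent probe complexes were used at 1.5/1 nM for Bcl-2, 10/2 nM for Bcl-xL and 20/2 nM for Mcl-1. These were mixed with serially diluted inhibitor and shaken gently for 2 h at room temperature before millipolarization was read. IC50 came from nonlinear regression, and Ki was calculated from IC50.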

Bcl-2-like protein 1 = Bcl-2-like protein 1 (Homo sapiens, UniProt Q07817); assay: Binding affinity to BCL-XL (unknown origin) after 2 hrs by fluorescence polarization assay; in short: as §1
Sequence of Bcl-2-like protein 1 (Q07817 whole entry): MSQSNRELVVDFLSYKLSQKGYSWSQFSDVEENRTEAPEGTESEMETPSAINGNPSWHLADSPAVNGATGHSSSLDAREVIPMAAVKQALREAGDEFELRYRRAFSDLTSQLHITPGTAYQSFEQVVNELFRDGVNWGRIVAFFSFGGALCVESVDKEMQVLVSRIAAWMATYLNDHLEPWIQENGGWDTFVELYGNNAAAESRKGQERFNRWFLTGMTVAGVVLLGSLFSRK

NCI-H1963 = assay: Cytotoxicity against human NCI-H1963 cells assessed as growth inhibition after 4 days by WST assay; assay type: functional, cell-based; details: NCI-H1963, 96 h
In short: (§2)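 Human small-cell lung cancer line from ATCC, kept in RPMI-1640 with 10% FBS. Cells were exposed to serial compound concentrations for 4 days. WST-8 dye was then added for a further 1–2 h and absorbance read at 450 nm. IC50 was derived from absorbance of treated versus untreated cells. At least three independent experiments per cell line; standard deviation reported.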

NCI-H187 = assay: Cytotoxicity against human NCI-H187 cells assessed as growth inhibition after 4 days by WST assay; assay type: functional, cell-based; details: NCI-H187, 96 h; in short: as §2
NCI-H1417 = assay: Cytotoxicity against human NCI-H1417 cells assessed as growth inhibition after 4 days by WST assay; assay type: functional, cell-based; details: NCI-H1417, 96 h; in short: as §2
Mus musculus [3] = assay: Toxicity in SCID mouse 15 mg/kg, iv administered 5 days per week for 2 weeks; assay type: organism-based; parameters: dose 15 mg/kg, route intravenous; details: in vivo
In short: (§3)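 Tolerability run in non-tumor-bearing SCID mice. Compound given intravenously at 15 or 25 mg/kg, daily, 5 days a week for 2 weeks. Weight loss and other signs of toxicity were followed during and after treatment, and the maximum tolerated dose was set from weight loss.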

NCI-H146 [4] = assay: Induction of apoptosis in human NCI-H146 cells xenografted in SCID mouse assessed as increase in caspase-3 cleavage at 15 mg/kg, iv after 3 to 6 hrs by Western blotting analysis; assay type: functional, organism-based; parameters: dose 15 mg/kg
In short: (§4)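 SCID mice bearing subcutaneous H146 xenografts of about 100 mm³ got a single intravenous dose of 15 mg/kg or vehicle. Tumors were harvested at 3, 6 or 24 h. Western blot then measured total and cleaved PARP and caspase-3.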

NCI-H146 [5] = assay: Induction of apoptosis in human NCI-H146 cells xenografted in SCID mouse assessed as increase in PARP cleavage at 15 mg/kg, iv after 3 to 6 hrs by Western blotting analysis; assay type: functional, organism-based; parameters: dose 15 mg/kg; in short: as §4
Mus musculus [6] = assay: Toxicity in SCID mouse assessed as weight loss at 25 mg/kg, iv administered 5 days per week for 2 weeks relative to control; assay type: organism-based; parameters: dose 25 mg/kg, route intravenous; details: in vivo; in short: as §3
[7] = molecular target: Induced myeloid leukemia cell differentiation protein Mcl-1 (Homo sapiens, UniProt Q07820); assay: Binding affinity to MCL1 (unknown origin) after 2 hrs by fluorescence polarization assay; in short: as §1
Sequence of Induced myeloid leukemia cell differentiation protein Mcl-1 (Q07820 whole entry): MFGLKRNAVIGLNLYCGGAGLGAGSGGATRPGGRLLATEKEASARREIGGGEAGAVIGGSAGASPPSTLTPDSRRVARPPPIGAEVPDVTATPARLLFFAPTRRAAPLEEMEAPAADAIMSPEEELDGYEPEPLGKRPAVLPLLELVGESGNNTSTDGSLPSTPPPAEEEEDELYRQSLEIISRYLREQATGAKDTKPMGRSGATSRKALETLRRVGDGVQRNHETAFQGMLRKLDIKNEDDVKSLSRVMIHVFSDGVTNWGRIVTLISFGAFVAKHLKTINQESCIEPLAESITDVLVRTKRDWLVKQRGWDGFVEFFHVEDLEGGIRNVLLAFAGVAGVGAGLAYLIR

Mus musculus [8] = assay: Toxicity in SCID mouse assessed as weight loss at 15 mg/kg, iv administered 5 days per week for 2 weeks relative to control; assay type: organism-based; parameters: dose 15 mg/kg, route intravenous; details: in vivo; in short: as §3
NCI-H146 [9] = assay: Antitumor activity against human NCI-H146 cells xenografted in SCID mouse assessed as tumor regression at 15 mg/kg, iv administered 5 days per week for 2 weeks; assay type: functional, organism-based; parameters: dose 15 mg/kg
In short: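 H146 cells (5×10^6, with Matrigel) implanted subcutaneously on the dorsal side of SCID mice, one tumor per mouse. Mice with tumors of 100–150 mm³ were randomized into groups of 8, mean volume 126 mm³. Vehicle or compound given intravenously at 15 mg/kg, daily, 5 days/week for 2 weeks. Tumor volume was followed over time.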

[10] = Toxicity in iv dosed SCID mouse assessed as weight loss administered 5 days per week for 2 weeks; assay type: organism-based; details: in vivo
In short: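 Maximum tolerated dose study in SCID mice. Compound was given intravenously at 15 or 25 mg/kg, daily, 5 days a week for 2 weeks. Body weight loss and other signs of toxicity were monitored during and after treatment.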

Sequence of Apoptosis regulator Bcl-2 (P10415 whole entry): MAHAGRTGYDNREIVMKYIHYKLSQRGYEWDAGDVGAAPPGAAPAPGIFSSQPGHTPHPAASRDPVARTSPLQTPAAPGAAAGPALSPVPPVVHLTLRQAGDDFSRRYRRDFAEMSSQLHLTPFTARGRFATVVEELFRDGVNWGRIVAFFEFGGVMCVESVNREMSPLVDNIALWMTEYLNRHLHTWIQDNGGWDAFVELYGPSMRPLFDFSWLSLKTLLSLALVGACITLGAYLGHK

SMILES	IC50 [1] [nM]	IC50 [2] [nM]	IC50 (Bcl-2-like protein 1) [nM]	further results
Cc1c(C(=O)NS(C)(=O)=O)c(-c2cccc(N3CCN(c4ccc(NS(=O)(=O)c5ccc(N[C@H](CCN(C)C)CSc6ccccc6)c([N+](=O)[O-])c5)cc4)CC3)c2)c(-c2ccc(Cl)cc2)n1C	38	0.9	–	–
CCCCn1c(C)c(C(=O)O)c(-c2cccc(N3CCN(c4ccc(NS(=O)(=O)c5ccc(N[C@H](CCN(C)C)CSc6ccccc6)c([N+](=O)[O-])c5)cc4)CC3)c2)c1-c1ccc(Cl)cc1	67	23	16	–
Cc1c(C#N)c(-c2cccc(N3CCN(c4ccc(NS(=O)(=O)c5ccc(N[C@H](CCN(C)C)CSc6ccccc6)c([N+](=O)[O-])c5)cc4)CC3)c2)c(-c2ccc(Cl)cc2)n1C	491	17	4.5	–
CN(C)CC[C@H](CSc1ccccc1)Nc1ccc(S(=O)(=O)Nc2ccc(N3CCN(c4cccc(-c5c(C(=O)O)c(Cl)n(C)c5-c5ccc(Cl)cc5)c4)CC3)cc2)cc1[N+](=O)[O-]	100	1.5	4.7	–
CN(C)CC[C@H](CSc1ccccc1)Nc1ccc(S(=O)(=O)Nc2ccc(N3CCN(c4cccc(-c5cn(C)nc5-c5ccc(Cl)cc5)c4)CC3)cc2)cc1[N+](=O)[O-]	> 10000	140	26	–
CN(C)CC[C@H](CSc1ccccc1)Nc1ccc(S(=O)(=O)NC(=O)c2ccc(N3CCN(Cc4ccccc4-c4ccc(Cl)cc4)CC3)cc2)cc1[N+](=O)[O-] [ABT 737]	–	–	–	IC50 (NCI-H1963): 54 nM; IC50 (NCI-H187): 138 nM; IC50 (NCI-H1417): 173 nM
CCn1c(C)c(C(=O)NS(C)(=O)=O)c(-c2cccc(N3CCN(c4ccc(NS(=O)(=O)c5ccc(N[C@H](CCN(C)C)CSc6ccccc6)c([N+](=O)[O-])c5)cc4)CC3)c2)c1-c1ccc(Cl)cc1	4.8	1.8	7	Activity (Mus musculus [3]): Non-toxic; Activity (NCI-H146 [4]): Active; Activity (NCI-H146 [5]): Active; Activity (Mus musculus [6]): 10%; IC50 (NCI-H1963): 8.2 nM; IC50 (NCI-H187): 7.9 nM; IC50 [7]: > 2000 nM; IC50 (NCI-H1417): 11.1 nM; Activity (Mus musculus [8]): < 5%; Activity (NCI-H146 [9]): Active; MTD at 2 weeks [10]: 15 mg/kg
CN(C)CC[C@H](CSc1ccccc1)Nc1ccc(S(=O)(=O)Nc2ccc(N3CCN(c4cccc(-c5cncn5-c5ccc(Cl)cc5)c4)CC3)cc2)cc1[N+](=O)[O-]	> 10000	46	18	–
CC1(C)CCC(c2ccc(Cl)cc2)=C(CN2CCN(c3ccc(C(=O)NS(=O)(=O)c4ccc(N[C@H](CCN5CCOCC5)CSc5ccccc5)c(S(=O)(=O)C(F)(F)F)c4)cc3)CC2)C1 [NAVITOCLAX]	–	–	–	IC50 (NCI-H1963): 26.6 nM; IC50 (NCI-H187): 38.4 nM; IC50 (NCI-H1417): 54.2 nM
CN(C)CC[C@H](CSc1ccccc1)Nc1ccc(S(=O)(=O)Nc2ccc(N3CCN(c4cccc(-c5cnn(C)c5-c5ccc(Cl)cc5)c4)CC3)cc2)cc1[N+](=O)[O-]	> 10000	210	15	–
CN(C)CC[C@H](CSc1ccccc1)Nc1ccc(S(=O)(=O)Nc2ccc(N3CCN(c4cccc(-c5c(C(=O)O)c(C(F)(F)F)n(C)c5-c5ccc(Cl)cc5)c4)CC3)cc2)cc1[N+](=O)[O-]	496	1.1	6	–
Cc1c(C(=O)O)c(-c2cccc(N3CCN(c4ccc(NS(=O)(=O)c5ccc(N[C@H](CCN(C)C)CSc6ccccc6)c([N+](=O)[O-])c5)cc4)CC3)c2)c(-c2ccc(Cl)cc2)n1C	–	1.3	–	–
Cc1cc(-c2cccc(N3CCN(c4ccc(NS(=O)(=O)c5ccc(N[C@H](CCN(C)C)CSc6ccccc6)c([N+](=O)[O-])c5)cc4)CC3)c2)c(-c2ccc(Cl)cc2)n1C	> 10000	–	–	–
CCn1c(C)c(C(=O)O)c(-c2cccc(N3CCN(c4ccc(NS(=O)(=O)c5ccc(N[C@H](CCN(C)C)CSc6ccccc6)c([N+](=O)[O-])c5)cc4)CC3)c2)c1-c1ccc(Cl)cc1	–	2	–	–
Cc1c(C(=O)N2CC(C)(O)C2)c(-c2cccc(N3CCN(c4ccc(NS(=O)(=O)c5ccc(N[C@H](CCN(C)C)CSc6ccccc6)c([N+](=O)[O-])c5)cc4)CC3)c2)c(-c2ccc(Cl)cc2)n1C	66	5.6	9.4	–
CN(C)CC[C@H](CSc1ccccc1)Nc1ccc(S(=O)(=O)Nc2ccc(N3CCN(c4cccc(-c5c(C(=O)NS(C)(=O)=O)cnn5-c5ccc(Cl)cc5)c4)CC3)cc2)cc1[N+](=O)[O-]	> 1000	5.4	5	–
Cc1c(C(F)(F)F)c(-c2cccc(N3CCN(c4ccc(NS(=O)(=O)c5ccc(N[C@H](CCN(C)C)CSc6ccccc6)c([N+](=O)[O-])c5)cc4)CC3)c2)c(-c2ccc(Cl)cc2)n1C	> 1000	271	13	–
CN(C)CC[C@H](CSc1ccccc1)Nc1ccc(S(=O)(=O)Nc2ccc(N3CCN(c4cccc(-c5ccnn5-c5ccc(Cl)cc5)c4)CC3)cc2)cc1[N+](=O)[O-]	> 10000	110	32	–
CN(C)CC[C@H](CSc1ccccc1)Nc1ccc(S(=O)(=O)Nc2ccc(N3CCN(c4cccc(-c5c(C(=O)O)nn(C)c5-c5ccc(Cl)cc5)c4)CC3)cc2)cc1[N+](=O)[O-]	> 1000	7.1	6.1	–
CCCn1c(C)c(C(=O)O)c(-c2cccc(N3CCN(c4ccc(NS(=O)(=O)c5ccc(N[C@H](CCN(C)C)CSc6ccccc6)c([N+](=O)[O-])c5)cc4)CC3)c2)c1-c1ccc(Cl)cc1	42	10	8.2	–
Cc1c(C(N)=O)c(-c2cccc(N3CCN(c4ccc(NS(=O)(=O)c5ccc(N[C@H](CCN(C)C)CSc6ccccc6)c([N+](=O)[O-])c5)cc4)CC3)c2)c(-c2ccc(Cl)cc2)n1C	245	19	14	–
Cc1c(Cl)c(-c2cccc(N3CCN(c4ccc(NS(=O)(=O)c5ccc(N[C@H](CCN(C)C)CSc6ccccc6)c([N+](=O)[O-])c5)cc4)CC3)c2)c(-c2ccc(Cl)cc2)n1C	> 1000	260	12	–
CN(C)CC[C@H](CSc1ccccc1)Nc1ccc(S(=O)(=O)Nc2ccc(N3CCN(c4cccc(-c5cnoc5-c5ccc(Cl)cc5)c4)CC3)cc2)cc1[N+](=O)[O-]	> 10000	350	22	–
Cc1c(C(=O)N[C@H]2C[C@@](C)(O)C2)c(-c2cccc(N3CCN(c4ccc(NS(=O)(=O)c5ccc(N[C@H](CCN(C)C)CSc6ccccc6)c([N+](=O)[O-])c5)cc4)CC3)c2)c(-c2ccc(Cl)cc2)n1C	12	7.5	15	–
CN(C)CC[C@H](CSc1ccccc1)Nc1ccc(S(=O)(=O)Nc2ccc(N3CCN(c4cccc(-c5c(-c6ccc(Cl)cc6)nn(C)c5C(=O)O)c4)CC3)cc2)cc1[N+](=O)[O-]	541	3.7	5.9	–
Cc1oc(-c2ccc(Cl)cc2)c(-c2cccc(N3CCN(c4ccc(NS(=O)(=O)c5ccc(N[C@H](CCN(C)C)CSc6ccccc6)c([N+](=O)[O-])c5)cc4)CC3)c2)c1C(=O)O	199	3.8	4.7	–
CN(C)CC[C@H](CSc1ccccc1)Nc1ccc(S(=O)(=O)Nc2ccc(N3CCN(c4cccc(-c5c(C(=O)NS(C)(=O)=O)ncn5-c5ccc(Cl)cc5)c4)CC3)cc2)cc1[N+](=O)[O-]	> 1000	3.8	8.3	–

Reference: ChEMBL document CHEMBL2321752, “A potent and highly efficacious Bcl-2/Bcl-xL inhibitor” (J Med Chem, 2013)
